Measurements published in ChEMBL document CHEMBL1121475, “Inhibitors of indoleethylamine N-methyltransferase. Derivatives of 3-methyl-2-thiazolidinimine. In vitro, in vivo, and metabolic studies” (J Med Chem, 1980).

Tests used:
Oryctolagus cuniculus [1] = assay: Radioactivity measurements were performed following oral administration of the 100 mg/kg in rabbit 5 after 2 hr lung; type: ADME, organism-based; design: dose 100 mg/kg, route oral; conditions: in vivo
Method in brief: (§1)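 Male rabbits (900-1060 g) received [14C]-labelled parent amide, 100 mg/kg (251.7 dpm/μg, pH about 4.5), by gavage. At 2 or 6 h they were killed by air injection into the ear vein. Blood was drawn by cardiac puncture; brain and lung were homogenized in water (1 g = 10 mL). Radioactivity is expressed as μg equivalents of parent per g or mL.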

Oryctolagus cuniculus [2] = assay: Radioactivity measurements were performed following oral administration of the 100 mg/kg in rabbit 5 after 2 hr in plasma; type: ADME, organism-based; design: dose 100 mg/kg, route oral; conditions: in vivo; method in brief: as §1
Oryctolagus cuniculus [3] = assay: Radioactivity measurements were performed following oral administration of the 100 mg/kg in rabbit 6 after 2 hr in plasma; type: ADME, organism-based; design: dose 100 mg/kg, route oral; conditions: in vivo; method in brief: as §1
Oryctolagus cuniculus [4] = assay: Evaluation of formation of 3-Methyl-thiazolidin-2-ylideneamine from the radiolabeled compound, orally administered, from rabbit 1 urine was analyzed at 0-2 hr by Gas-liquid chromatographic analysis; conditions: in vivo, po
Oryctolagus cuniculus [5] = assay: 100 mg/kg of [14C]- radiolabeled compound was orally (gavage) injected in rabbit kidney, and radioactivity content in feces was estimated; type: ADME, organism-based; conditions: in vivo, po
Method in brief: (§2)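 Rabbit given 100 mg/kg [14C]-labelled drug by gavage, 204.6 dpm/μg, in water/0.1 N HCl at 6.66 mg/mL. Rabbit 1 was killed at 2 h and liver, lung, kidney and blood taken; tissue values are μg equivalents/g and tissue:plasma ratio. Rabbit 3 was kept for urine (0-24, 24-48, 48-72 h) and feces (0-48 h), expressed as % of dose.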

Oryctolagus cuniculus [6] = assay: Evaluation of formation of 3-Methyl-thiazolidin-2-ylideneamine from the radiolabeled compound, orally administered, from rabbit 2,4 plasma was analyzed by Gas-liquid chromatographic analysis; type: ADME, organism-based; conditions: in vivo, po
Method in brief: (§3)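 Rabbit 2 was gavaged twice with [14C]-labelled parent amide, 100 mg/kg each dose (204.6 dpm/μg), 2 h apart, and killed 2 h after the second dose. Urine (0-4 h), blood, liver, lung and kidney were taken. The metabolite was measured by GLC of trimethylsilyl derivatives (3% OV-210, 95 °C, internal standard 3-ethyl-2-thiazolidinimine). Values are % of radioactivity as metabolite, mean of two determinations.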

Oryctolagus cuniculus [7] = assay: Radioactivity measurements were performed following oral administration of the 100 mg/kg in rabbit 7 after 6 hr in plasma; type: ADME, organism-based; design: dose 100 mg/kg, route oral; conditions: in vivo; method in brief: as §1
Oryctolagus cuniculus [8] = assay: Evaluation of formation of 3-Methyl-thiazolidin-2-ylideneamine from the radiolabeled compound, orally administered, from rabbit 2,4 kidney was analyzed by Gas-liquid chromatographic analysis; type: ADME, organism-based; conditions: in vivo, po; method in brief: as §3
[9] = biological target: Indolethylamine N-methyltransferase (Homo sapiens) (UniProt O95050); assay: In vitro evaluation of Indoleethylamine-N-methyltransferase in human lung preparations for ability to inhibit conversion of N-methyltryptamine (NMT) to N,N-dimethyltryptamine (DMT) at dose 25 ug/mL; type: tissue-based
Chain of Indolethylamine N-methyltransferase (Homo sapiens) (O95050 whole entry): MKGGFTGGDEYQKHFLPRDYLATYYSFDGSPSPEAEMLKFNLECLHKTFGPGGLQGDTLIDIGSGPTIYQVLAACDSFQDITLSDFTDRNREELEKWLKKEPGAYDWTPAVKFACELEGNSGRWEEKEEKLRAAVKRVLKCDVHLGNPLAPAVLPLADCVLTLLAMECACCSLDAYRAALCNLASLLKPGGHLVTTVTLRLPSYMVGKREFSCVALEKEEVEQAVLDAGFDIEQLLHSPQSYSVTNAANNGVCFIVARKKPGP
Method in brief: (§4)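 Human lung INMT was taken from the 50000g supernatant, cut with 40-60% ammonium sulfate, dialysed and purified on Sephadex G-150. The reaction contained 0.007 M N-methyltryptamine stock, S-[methyl-14C]adenosylmethionine and potassium phosphate, pH 7.9, in 0.105 mL, run 90 min at 37 °C. It was stopped with borate at pH 10. [14C]DMT was extracted into isoamyl alcohol and counted by scintillation.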

[10] = tested on: Indolethylamine N-methyltransferase (Oryctolagus cuniculus); assay: Compound tested for inhibitory activity against rabbit lung Indoleethylamine-N-methyltransferase at 5 mg/kg intravenously*p< 0.05
Oryctolagus cuniculus [11] = assay: 200 mg/kg of [14C]- radiolabeled compound was intravenously (gavage) injected in rabbit4, and radioactivity content in feces was estimated at total hours; type: ADME, organism-based; conditions: rabbit, in vivo, po, in the assay text read “orally (gavage) administered” for “intravenously (gavage) injected”
Method in brief: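 Rabbit given two 100 mg/kg gavage doses of [14C]-labelled drug, 2 h apart, 204.6 dpm/μg, 6.66 mg/mL in water/0.1 N HCl. Rabbit 2 was killed 2 h after the last dose and liver, lung, kidney and plasma taken (μg equivalents/g; tissue:plasma ratio). Rabbit 4 gave urine over 0-4, 0-24, 24-48 and 48-72 h and feces over 0-48 h, as % of dose.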

Oryctolagus cuniculus [12] = assay: Evaluation of formation of 3-Methyl-thiazolidin-2-ylideneamine from the radiolabeled compound, orally administered, from rabbit 1,2 kidney was analyzed by Gas-liquid chromatographic analysis; type: ADME, organism-based; conditions: in vivo, po
Method in brief: (§5)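 Rabbit 1 was given [14C]-labelled parent amide, 100 mg/kg (204.6 dpm/μg), orally by gavage and killed 2 h later. Urine (0-2 h), blood, liver, lung and kidney were collected. Samples were extracted, trimethylsilylated with BSA/pyridine at 70 °C for 12-16 h, and run by GLC on 3% OV-210 at 95 °C against the internal standard 3-ethyl-2-thiazolidinimine. Output is % of radioactivity present as the metabolite, mean of two determinations.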

[13] = Dose that causes approximately 50% lethality in mice, when given intraperitoneally; Value ranges from 1000-1500; type: ADME, organism-based; conditions: mouse, in vivo, ip
Oryctolagus cuniculus [14] = assay: 100 mg/kg of [14C]- radiolabeled compound was orally (gavage) injected in rabbit1plasma, and radioactivity content in feces was estimated; type: ADME, organism-based; conditions: rabbit, in vivo, po; method in brief: as §2
Oryctolagus cuniculus [15] = assay: Evaluation of formation of 3-Methyl-thiazolidin-2-ylideneamine from the radiolabeled compound, orally administered, from rabbit 2,4 lung was analyzed by Gas-liquid chromatographic analysis; type: ADME, organism-based; conditions: in vivo, po; method in brief: as §3
Oryctolagus cuniculus [16] = assay: Percent of 3-Methyl-thiazolidin-2-ylideneamine as administered dose was reported in rabbit 1; type: ADME, organism-based; conditions: in vivo
Oryctolagus cuniculus [17] = assay: Evaluation of formation of 3-Methyl-thiazolidin-2-ylideneamine from the radiolabeled compound, orally administered, from rabbit 1,2 plasma was analyzed by Gas-liquid chromatographic analysis; type: ADME, organism-based; conditions: in vivo, po; method in brief: as §5
Oryctolagus cuniculus [18] = assay: 200 mg/kg of [14C]- radiolabeled compound was orally administered in rabbit4, and radioactivity content in urine was estimated at total hours; conditions: rabbit, in vivo, po
Oryctolagus cuniculus [19] = assay: 100 mg/kg of [14C]- radiolabeled compound was orally (gavage) administered in rabbit3, and radioactivity content in urine was estimated at 24-48 h; conditions: rabbit, in vivo, po
[20] = biological target: Indolethylamine N-methyltransferase (Homo sapiens) (UniProt O95050); assay: In vitro evaluation of Indoleethylamine-N-methyltransferase in human lung preparations for the ability to inhibit conversion of N-methyltryptamine (NMT) to N,N-dimethyltryptamine (DMT) at dose 2.5 ug/mL; type: tissue-based; method in brief: as §4
[21] = tested on: Indolethylamine N-methyltransferase (Oryctolagus cuniculus); assay: In vivo evaluation of specific activity against rabbit lung Indoleethylamine-N-methyltransferase at intravenous dose of 5 mg/kg
Oryctolagus cuniculus [22] = assay: 100 mg/kg of [14C]- radiolabeled compound was orally administered in rabbit3, and radioactivity content in feces was estimated at 0-48 hr; conditions: rabbit, in vivo, po
Oryctolagus cuniculus [23] = assay: Percent of 3-Methyl-thiazolidin-2-ylideneamine as administered dose was reported in rabbit 4 by Gas-liquid chromatographic analysis; type: ADME, organism-based; conditions: in vivo
Method in brief: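 Rabbits 3 (single 100 mg/kg) and 4 (two 100 mg/kg doses 2 h apart) were gavaged with [14C]-labelled parent amide (204.6 dpm/μg). They were not killed; urine was collected 0-24 h. The metabolite was quantified by GLC of trimethylsilylated extracts against an internal-standard peak-height-ratio curve. Results are given as % of urinary radioactivity or % of administered dose, mean of two determinations.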

Compound: CN1CCS/C1=N\C(=O)CCC(=O)/N=C1/SCCN1C
- Radioactivity level (Oryctolagus cuniculus [1]): 36.4 µg/g
- Radioactivity level (Oryctolagus cuniculus [2]): 14.2 µg/mL
- Radioactivity level (Oryctolagus cuniculus [3]): 21.1 µg/mL
- Percent of urinary radioactivity (Oryctolagus cuniculus [4]): 57.2%
- Tissue concentration (Oryctolagus cuniculus [5]): 211 µg/g
- Radioactivity (Oryctolagus cuniculus [6]): 48.9%
- Radioactivity level (Oryctolagus cuniculus [7]): 4.1 µg/mL
- Radioactivity (Oryctolagus cuniculus [8]): 65.3%
- inhibition [9]: 12%
- inhibition [10]: 64%
- Administered dose (Oryctolagus cuniculus [11]): 94%
- Radioactivity (Oryctolagus cuniculus [12]): 72.8%
- LD50 [13]: 1000 mg/kg
- Plasma concentration (Oryctolagus cuniculus [14]): 23.5 µg/g
- Radioactivity (Oryctolagus cuniculus [15]): 75.4%
- Administered dose (Oryctolagus cuniculus [16]): 27.9%
- Radioactivity (Oryctolagus cuniculus [17]): 26.5%
- Administered dose (Oryctolagus cuniculus [18]): 88%
- Administered dose (Oryctolagus cuniculus [19]): 0.8%
- inhibition [20]: 74%
- Specific activity [21]: 37000 dpm
- Administered dose (Oryctolagus cuniculus [22]): 3.8%
- Administered dose (Oryctolagus cuniculus [23]): 41.3%
